Test results taken from ChEMBL document CHEMBL4118021, “Studies of TAK1-centered polypharmacology with novel covalent TAK1 inhibitors” (Bioorg Med Chem, 2017).

Columns and labels:
Type in all cases: cell-based
[1] = molecular target: T1, Aurora kinase A (Homo sapiens) (UniProt O14965); experiment: Inhibition of AurA in human SKCO1 cells at 1 uM after 4 hrs using biotin labeled FILALKVLFK probe by mass-spectrometric analysis relative to control
T1 sequence (whole entry): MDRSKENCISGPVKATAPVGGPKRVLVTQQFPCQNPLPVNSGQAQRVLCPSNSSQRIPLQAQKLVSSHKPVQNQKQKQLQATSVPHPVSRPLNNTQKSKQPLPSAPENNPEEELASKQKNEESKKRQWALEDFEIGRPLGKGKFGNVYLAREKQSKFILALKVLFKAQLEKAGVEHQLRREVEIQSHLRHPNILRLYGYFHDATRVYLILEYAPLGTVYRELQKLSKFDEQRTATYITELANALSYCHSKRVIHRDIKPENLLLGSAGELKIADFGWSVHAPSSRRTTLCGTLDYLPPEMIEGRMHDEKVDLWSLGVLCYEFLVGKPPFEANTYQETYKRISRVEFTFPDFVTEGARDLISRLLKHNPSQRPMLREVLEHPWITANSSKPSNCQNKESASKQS
Procedure, shortened: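 Live SK-CO-1 cells were treated 4 h with compound at 1 μM or DMSO, then lysed. Lysates were labeled with a lysine-reactive ATP/ADP-biotin probe and analysed by mass spectrometry. Percent inhibition is the loss of probe-dependent recovery of the kinase peptide relative to DMSO.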

[2] = molecular target: Ribosomal protein S6 kinase beta-2 (Homo sapiens) (UniProt Q9UBS0); experiment: Inhibition of p70S6Kb in human SKCO1 cells at 1 uM after 4 hrs using biotin labeled DLKPENIMLSSQGHIK probe by mass-spectrometric analysis relative to control
Ribosomal protein S6 kinase beta-2 (Homo sapiens), sequence (Q9UBS0 whole entry): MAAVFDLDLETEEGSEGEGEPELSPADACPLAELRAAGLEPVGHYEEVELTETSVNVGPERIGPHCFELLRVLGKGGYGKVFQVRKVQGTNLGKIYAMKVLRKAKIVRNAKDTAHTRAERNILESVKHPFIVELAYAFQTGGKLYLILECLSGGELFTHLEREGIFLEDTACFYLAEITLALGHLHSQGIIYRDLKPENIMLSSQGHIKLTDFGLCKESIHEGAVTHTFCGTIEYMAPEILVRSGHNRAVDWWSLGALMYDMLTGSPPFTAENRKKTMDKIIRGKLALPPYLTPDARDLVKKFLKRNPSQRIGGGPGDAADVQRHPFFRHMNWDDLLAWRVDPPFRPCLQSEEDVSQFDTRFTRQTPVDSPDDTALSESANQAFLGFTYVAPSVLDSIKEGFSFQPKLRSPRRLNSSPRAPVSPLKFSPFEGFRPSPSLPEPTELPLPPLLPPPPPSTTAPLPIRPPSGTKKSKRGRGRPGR
Procedure, shortened: (§1)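 Live SK-CO-1 cells exposed to compound at 1 μM or DMSO for 4 h (KiNativ). Lysates then labeled with lysine-reactive ATP/ADP-biotin probe, and probe-labeled kinase peptides quantified by mass spectrometry. Percent inhibition of probe-dependent recovery calculated relative to DMSO-treated cells.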

[3] = molecular target: Interleukin-1 receptor-associated kinase 1 (Homo sapiens) (UniProt P51617); experiment: Inhibition of IRAK1 in human SKCO1 cells at 1 uM after 4 hrs using biotin labeled AIQFLHQDSPSLIHGDIKSSNVLLDER probe by mass-spectrometric analysis relative to control
Interleukin-1 receptor-associated kinase 1 (Homo sapiens), sequence (P51617 whole entry, looked up): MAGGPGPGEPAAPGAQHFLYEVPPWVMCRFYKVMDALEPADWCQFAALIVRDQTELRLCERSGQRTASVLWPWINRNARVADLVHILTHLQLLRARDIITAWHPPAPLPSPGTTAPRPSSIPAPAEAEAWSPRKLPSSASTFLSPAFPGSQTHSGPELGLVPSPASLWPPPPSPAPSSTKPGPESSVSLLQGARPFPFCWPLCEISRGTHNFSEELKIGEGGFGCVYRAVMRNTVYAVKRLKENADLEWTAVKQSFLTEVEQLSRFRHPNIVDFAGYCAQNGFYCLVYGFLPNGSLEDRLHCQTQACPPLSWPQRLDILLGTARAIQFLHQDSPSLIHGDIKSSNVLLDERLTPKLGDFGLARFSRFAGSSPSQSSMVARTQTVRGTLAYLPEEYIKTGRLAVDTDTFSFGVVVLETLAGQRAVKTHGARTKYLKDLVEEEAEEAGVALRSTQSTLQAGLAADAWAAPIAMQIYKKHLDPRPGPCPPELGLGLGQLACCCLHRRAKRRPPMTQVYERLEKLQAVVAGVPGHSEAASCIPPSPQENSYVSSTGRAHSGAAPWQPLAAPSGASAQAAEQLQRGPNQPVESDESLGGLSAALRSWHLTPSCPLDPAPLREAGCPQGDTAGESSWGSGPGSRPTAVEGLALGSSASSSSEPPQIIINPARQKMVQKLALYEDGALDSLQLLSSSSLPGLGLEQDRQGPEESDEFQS

[4] = molecular target: Serine/threonine-protein kinase PAK 2 (Homo sapiens) (UniProt Q13177); experiment: Inhibition of PAK2 in human SKCO1 cells at 1 uM after 4 hrs using biotin labeled IGQGASGTVFTATDVALGQEVAIKQINLQK probe by mass-spectrometric analysis relative to control; procedure, shortened: as §1
Serine/threonine-protein kinase PAK 2 (Homo sapiens), sequence (Q13177 whole entry): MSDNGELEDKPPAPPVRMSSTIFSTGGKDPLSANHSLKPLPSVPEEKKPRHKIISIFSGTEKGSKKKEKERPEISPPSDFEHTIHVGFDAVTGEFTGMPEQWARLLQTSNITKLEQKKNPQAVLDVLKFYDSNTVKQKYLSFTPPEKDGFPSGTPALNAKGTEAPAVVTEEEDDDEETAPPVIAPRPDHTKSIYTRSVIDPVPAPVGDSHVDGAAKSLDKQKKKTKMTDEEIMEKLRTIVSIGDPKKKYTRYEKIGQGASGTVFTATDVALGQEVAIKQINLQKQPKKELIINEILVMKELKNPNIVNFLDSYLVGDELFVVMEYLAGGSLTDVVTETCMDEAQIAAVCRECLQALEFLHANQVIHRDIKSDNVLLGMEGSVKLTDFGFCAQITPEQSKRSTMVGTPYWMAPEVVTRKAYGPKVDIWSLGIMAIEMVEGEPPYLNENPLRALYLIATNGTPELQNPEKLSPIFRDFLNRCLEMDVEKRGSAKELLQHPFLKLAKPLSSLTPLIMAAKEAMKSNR

[5] = molecular target: Dual specificity mitogen-activated protein kinase kinase 1 (Homo sapiens) (UniProt Q02750); experiment: Inhibition of MAP2K1 in human SKCO1 cells at 1 uM after 4 hrs using biotin labeled IMHRDVKPSNILVNSR probe by mass-spectrometric analysis relative to control
Dual specificity mitogen-activated protein kinase kinase 1 (Homo sapiens), sequence (Q02750 whole entry): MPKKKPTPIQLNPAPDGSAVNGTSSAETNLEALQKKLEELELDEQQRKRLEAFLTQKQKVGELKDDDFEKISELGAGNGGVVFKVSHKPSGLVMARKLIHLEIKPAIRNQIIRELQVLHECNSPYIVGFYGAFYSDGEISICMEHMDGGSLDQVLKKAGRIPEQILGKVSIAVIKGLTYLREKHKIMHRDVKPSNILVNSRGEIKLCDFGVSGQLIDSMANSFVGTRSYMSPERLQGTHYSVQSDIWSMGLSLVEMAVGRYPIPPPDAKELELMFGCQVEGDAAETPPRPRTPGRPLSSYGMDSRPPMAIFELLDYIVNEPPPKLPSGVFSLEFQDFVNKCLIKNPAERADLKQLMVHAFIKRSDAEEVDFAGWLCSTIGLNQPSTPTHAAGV
Procedure, shortened: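 Live SK-CO-1 cells treated 4 h at 1 μM (DMSO control); cells lysed and lysates labeled with lysine-reactive ATP/ADP-biotin probe (KiNativ); probe-labeled kinase peptides quantified by mass spectrometry; inhibition expressed as percent reduction in probe-dependent recovery versus DMSO-treated cells.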

[6] = molecular target: T2, Calcium/calmodulin-dependent protein kinase type IV (Homo sapiens) (UniProt Q16566); experiment: Inhibition of CaMK4 in human SKCO1 cells at 1 uM after 4 hrs using biotin labeled DLKPENLLYATPAPDAPLK probe by mass-spectrometric analysis relative to control
T2 sequence (whole entry): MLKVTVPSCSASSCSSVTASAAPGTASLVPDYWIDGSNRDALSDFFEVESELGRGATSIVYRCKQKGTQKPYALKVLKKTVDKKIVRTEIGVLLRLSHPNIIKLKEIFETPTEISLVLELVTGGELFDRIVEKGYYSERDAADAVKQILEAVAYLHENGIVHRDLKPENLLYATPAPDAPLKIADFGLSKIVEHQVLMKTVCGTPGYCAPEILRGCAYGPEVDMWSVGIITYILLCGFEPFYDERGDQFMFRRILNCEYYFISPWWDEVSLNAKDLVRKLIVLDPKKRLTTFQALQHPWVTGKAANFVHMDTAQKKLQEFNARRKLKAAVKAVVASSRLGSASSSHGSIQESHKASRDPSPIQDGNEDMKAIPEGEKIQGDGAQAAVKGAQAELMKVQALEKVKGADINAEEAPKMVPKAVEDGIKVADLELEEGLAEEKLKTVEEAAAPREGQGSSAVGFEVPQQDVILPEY

[7] = molecular target: T3, Serine/threonine-protein kinase LATS1 (Homo sapiens) (UniProt O95835); experiment: Inhibition of LATS1 in human SKCO1 cells at 1 uM after 4 hrs using biotin labeled ALYATKTLR probe by mass-spectrometric analysis relative to control
T3 sequence (whole entry): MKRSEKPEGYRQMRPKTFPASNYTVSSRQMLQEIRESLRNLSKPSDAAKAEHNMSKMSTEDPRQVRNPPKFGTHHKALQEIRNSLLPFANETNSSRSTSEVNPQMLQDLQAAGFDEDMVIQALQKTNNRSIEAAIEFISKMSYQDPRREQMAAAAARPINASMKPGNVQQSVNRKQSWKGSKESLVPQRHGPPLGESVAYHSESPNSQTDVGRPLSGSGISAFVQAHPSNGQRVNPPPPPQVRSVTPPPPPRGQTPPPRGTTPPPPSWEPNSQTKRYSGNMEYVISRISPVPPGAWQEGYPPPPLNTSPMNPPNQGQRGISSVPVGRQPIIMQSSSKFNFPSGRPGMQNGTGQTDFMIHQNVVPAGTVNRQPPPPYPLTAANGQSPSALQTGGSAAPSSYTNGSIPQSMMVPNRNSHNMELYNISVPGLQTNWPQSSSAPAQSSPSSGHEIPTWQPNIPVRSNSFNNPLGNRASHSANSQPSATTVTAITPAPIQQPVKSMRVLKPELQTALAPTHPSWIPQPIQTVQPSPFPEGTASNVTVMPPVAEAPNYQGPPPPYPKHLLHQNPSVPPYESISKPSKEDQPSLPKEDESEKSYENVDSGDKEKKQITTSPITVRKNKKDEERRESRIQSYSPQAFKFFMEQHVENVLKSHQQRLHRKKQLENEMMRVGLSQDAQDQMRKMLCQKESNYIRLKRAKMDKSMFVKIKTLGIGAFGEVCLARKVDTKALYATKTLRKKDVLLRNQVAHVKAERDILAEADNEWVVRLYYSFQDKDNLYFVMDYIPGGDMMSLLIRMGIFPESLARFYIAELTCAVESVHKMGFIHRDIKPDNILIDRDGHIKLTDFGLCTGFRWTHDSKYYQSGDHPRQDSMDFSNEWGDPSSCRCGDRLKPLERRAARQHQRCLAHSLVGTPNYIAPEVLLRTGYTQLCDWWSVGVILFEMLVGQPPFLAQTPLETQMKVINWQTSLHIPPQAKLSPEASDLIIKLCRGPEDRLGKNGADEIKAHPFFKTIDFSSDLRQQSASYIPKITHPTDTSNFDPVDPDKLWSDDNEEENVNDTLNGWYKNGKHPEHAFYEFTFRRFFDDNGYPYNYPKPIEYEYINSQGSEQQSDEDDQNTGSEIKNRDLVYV

COc1cc(O)c2c(c1)/C=C/C[C@H](O)[C@H](O)C(=O)/C=C\C[C@H](C)OC2=O
inhibition [1]: 59.4% | inhibition [2]: 54.6% | inhibition [3]: -6% | inhibition [4]: -3.9% | inhibition [5]: 89.4% | inhibition [6]: 30.6% | inhibition [7]: 9.9%

C=CC(=O)Nc1ccccc1Nc1nc(Nc2ccc(N3CCN(C)CC3)cc2)ncc1Cl
inhibition [1]: 87.2% | inhibition [2]: 3.3% | inhibition [3]: 38.2% | inhibition [4]: -8.6% | inhibition [5]: 60% | inhibition [6]: -2.6% | inhibition [7]: 17.5%

C=CC(=O)Nc1ccccc1Oc1nc(Nc2cnn(CCOC)c2)ncc1Cl
inhibition [1]: 52.6% | inhibition [2]: -1.5% | inhibition [3]: -4.5% | inhibition [4]: 3% | inhibition [5]: -7.9% | inhibition [6]: -7.4% | inhibition [7]: 5.3%
